Data on 17 compounds can be found in ChEMBL document CHEMBL4814039, “Identification of non-covalent SARS-CoV-2 main protease inhibitors by a virtual screen of commercially available drug-like compounds” (Bioorg Med Chem Lett, 2021).

Broadly, the inhibition is the relative decrease from the control value, in per cent.

This assay deals with Replicase polyprotein 1ab (Severe acute respiratory syndrome coronavirus 2) (UniProt P0DTD1). As to the kind of experiment: Inhibition of SARS-CoV-2 main protease at 50 uM using Dabcy1-KTSAVLQSGFRKM-E-Edans-NH2 as substrate incubated for 10 mins followed by substrate addition by FRET assay relative to control. The method, boiled down:
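Mpro, 0.5 µM final, in pH 7.3 buffer (20 mM Tris-HCl, 100 mM NaCl, 1 mM EDTA, 1 mM DTT) preincubated with compound (50 µM final, from DMSO stock) at 37 °C for 10 min. Reaction started with FRET substrate solution at 20 µM. Read ex 360/em 460 nm. Inhibition is from the initial linear ΔRFU/s versus a DMSO-only control. Triplicate, mean ± SD.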

Take `Cc1cccc(Nc2nc(C(=O)N3CCc4ccccc43)nc3ccccc23)c1`: the inhibition is 45.7%. To `O=C(CN1C(=O)c2ccccc2N2C(=O)c3ccccc3[C@H]12)Nc1cccc(O)c1` belongs 5.21%; to `Fc1ccc([C@H]2Oc3ccccc3[C@H]3CC(c4ccc5c(c4)OCO5)=NN32)cc1`, 6.87%; to `O=C(c1cc2nccc(-c3ccc4ccccc4c3)n2n1)N1CCN2CCC[C@H]2C1`, 9.38%.

On to `CC1=NN(c2ccc3ccccc3c2)C(=O)/C1=C1/C(=O)Nc2ccc(Cl)cc21`, for which the inhibition stood at 16.6%.

For the compound `Cc1cccc2cc(-c3c4cn[nH]c4nc4c3oc3c(O)c(O)ccc34)c(=O)[nH]c12`, the inhibition is 76.6%.

On to `Cc1cc(C)nc(-n2nc(C)c3c2NC(=O)C[C@@H]3c2ccc3ccccc3c2)n1`, for which the inhibition was 7.54%. Then `Cn1c2ccccc2c(=O)c2c1nc(Cc1ccccc1)n1c3ccccc3nc21`, with 7.42%; and `O=C1C[C@H](c2ccc(Cl)cc2)N2N=C(N3C(=O)[C@H]4CCCC[C@H]4C3=O)NC2=N1`, with 8.84%. Then `Cc1cccc2[nH]c([C@H]3CCCN(C(=O)c4nc5ccccn5c4F)C3)nc12`, with 11.1%. Then `Cn1c2ccccc2c2cc([C@@H]3N[C@H](C(=O)O)Cc4c3[nH]c3ccccc43)ccc21`, with 6.54%. With `O=C(c1ccc2ccccc2n1)N1CCc2c(nc(-c3ccccc3)[nH]c2=O)C1`, the inhibition was 1.16%.

`O=c1oc2ccccc2c(O)c1[C@H]1c2ncccc2-c2c1c(=O)oc1ccccc21` came in with an inhibition of 8.23%. Then `CC(=O)N1N=C(c2cc(-c3ccccc3)nc3ccccc23)O[C@H]1c1ccccc1`, with 14.3%; and `Cc1ccc2c(c1)NC1(CCN(C(=O)Cc3ccc(F)cc3)CC1)c1cccn1-2`, with 6.29%.

As to `Cc1ccc(-n2nc(C)c3c(C)cc(OCc4ccc5nonc5c4)nc32)cc1`, the inhibition was 5.26%. Then `O=C(NCc1ccc2c(c1)OCO2)c1ccc2nc3[nH]c4ccccc4c3nc2c1`, with 35.6%.
